The values below come from article PMC11375723 (ACS Omega, 2024).

Holding throughout (assay type): cell-based, human
Assay [1] deals with A549 lung carcinoma cells. Briefly: Resazurin antiproliferative microtiter assay, A549. The following applies: read-out: IC50, μM (± SEM), A549, 48 h drug exposure. Put shortly: (§1)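 Human cells at 37 °C, 5% CO2, with 10% cosmic calf serum in DMEM/F12 (A549), DMEM (MDA-MB-231, HFF) or EMEM (HT-1080, MRC-5). Plated 5,000 cells/180 µL and left 24 h to adhere. Test compound 0.1–100 µM, quadruplicate, 2–3 repeats, 48 h. Then 0.1% resazurin; fluorescence ex 530/em 590 after 24–48 h.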
For orientation: The colour change of resazurin is a common sign of viable cells or microbes.

In assay [2] the test system is HT-1080 fibrosarcoma cells. Briefly: Resazurin antiproliferative microtiter assay, HT-1080. Particulars: read-out: IC50, μM (± SEM), HT-1080, 48 h drug exposure. In outline:
as §1

The test system of assay [3] is MDA-MB-231 breast carcinoma cells. Kind of assay: Resazurin antiproliferative microtiter assay, MDA-MB-231. The following applies: read-out: IC50, μM (± SEM), MDA-MB-231, 48 h drug exposure. In outline: as §1

In the case of `N.N.[Cl][Pt][Cl]` [Cisplatin], the IC50 came to 19 µM in assay [1], 17.5 µM in assay [2] and 48.6 µM in assay [3].

Consider “Piperidine-2-(4-methoxyphenyl)diazothioformamide – Cu(l)Br [Compound 5c]”, for which, in assay [2], the IC50 was < 1 µM.

On to “Pyrrolidine-2-(4-methoxyphenyl)diazothioformamide – Cu(l)I [Compound 4b]”, for which, in assay [2], the IC50 was < 1 µM.

By IC50 is commonly meant the midpoint of a concentration-inhibition curve.
